Experimental data: paper PMC3607822 (The Journal of General Physiology, 2013)

How the values were obtained:
[1] = target: CNGA3 N7R-A (R72A, R75A, R81A, R82A, R86A, R101A, R103A) channels (Homo sapiens, UniProt Q16281, R101A/R103A/R72A/R75A/R81A/R82A/R86A); assay: Inside-out patch clamp, CNGA3 N7R-A; type: biochemical
[2] = target: T1, A3-N7R-A,RR-QQ+B3 channels (Homo sapiens, UniProt Q16281+Q9NQW8, R101A/R103A/R643Q/R646Q/R72A/R75A/R81A/R82A/R86A); assay: Inside-out patch clamp, A3-N7R-A,RR-QQ+B3; type: biochemical
T1 sequence (Q16281 1-694 R72A/R75A/R81A/R82A/R86A/R101A/R103A/R643Q/R646Q): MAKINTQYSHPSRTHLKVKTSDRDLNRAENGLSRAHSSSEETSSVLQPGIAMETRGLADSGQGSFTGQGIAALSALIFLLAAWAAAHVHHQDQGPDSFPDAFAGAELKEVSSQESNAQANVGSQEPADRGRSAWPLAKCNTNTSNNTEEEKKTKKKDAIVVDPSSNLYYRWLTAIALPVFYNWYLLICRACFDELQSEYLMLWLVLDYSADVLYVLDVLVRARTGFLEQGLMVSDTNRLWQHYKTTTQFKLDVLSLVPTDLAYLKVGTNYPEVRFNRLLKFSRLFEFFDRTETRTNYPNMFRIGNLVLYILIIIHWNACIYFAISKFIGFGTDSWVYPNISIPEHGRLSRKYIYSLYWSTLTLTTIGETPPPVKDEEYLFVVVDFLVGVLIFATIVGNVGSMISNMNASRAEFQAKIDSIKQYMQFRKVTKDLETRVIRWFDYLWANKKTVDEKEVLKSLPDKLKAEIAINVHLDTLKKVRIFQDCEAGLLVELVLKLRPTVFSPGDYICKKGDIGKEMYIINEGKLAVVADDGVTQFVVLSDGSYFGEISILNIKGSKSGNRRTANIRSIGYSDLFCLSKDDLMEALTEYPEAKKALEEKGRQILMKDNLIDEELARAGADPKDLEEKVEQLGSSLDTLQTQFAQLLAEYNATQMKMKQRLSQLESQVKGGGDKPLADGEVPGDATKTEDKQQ
T1 sequence (Q9NQW8 1-809): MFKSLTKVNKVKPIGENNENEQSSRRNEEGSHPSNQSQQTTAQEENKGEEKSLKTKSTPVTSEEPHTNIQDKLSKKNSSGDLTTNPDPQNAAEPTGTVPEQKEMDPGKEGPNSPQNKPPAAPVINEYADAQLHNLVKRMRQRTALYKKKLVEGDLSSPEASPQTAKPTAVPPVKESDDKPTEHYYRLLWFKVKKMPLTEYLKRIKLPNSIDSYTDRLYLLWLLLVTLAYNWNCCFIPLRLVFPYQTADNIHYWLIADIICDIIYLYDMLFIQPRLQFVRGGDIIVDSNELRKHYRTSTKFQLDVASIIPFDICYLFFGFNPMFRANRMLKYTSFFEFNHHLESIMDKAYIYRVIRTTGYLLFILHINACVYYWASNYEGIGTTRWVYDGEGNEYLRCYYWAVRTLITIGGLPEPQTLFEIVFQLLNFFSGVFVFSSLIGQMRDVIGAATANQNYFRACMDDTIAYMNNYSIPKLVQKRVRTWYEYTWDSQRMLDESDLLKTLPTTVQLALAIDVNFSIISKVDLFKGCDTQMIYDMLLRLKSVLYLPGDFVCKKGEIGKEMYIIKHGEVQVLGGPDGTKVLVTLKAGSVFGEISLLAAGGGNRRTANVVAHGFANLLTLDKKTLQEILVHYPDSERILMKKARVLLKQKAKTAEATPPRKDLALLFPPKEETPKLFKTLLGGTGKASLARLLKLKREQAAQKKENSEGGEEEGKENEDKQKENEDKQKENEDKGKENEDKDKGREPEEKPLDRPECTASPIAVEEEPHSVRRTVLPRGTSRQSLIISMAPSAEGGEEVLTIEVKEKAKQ
Method in brief: (§1)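 Subunit cRNAs (~20 ng, B in excess over A) injected into stage IV Xenopus oocytes; inside-out patches 2–7 d later, 20–22°C, symmetric 130 mM NaCl, 0.2 mM EDTA, 3 mM Hepes pH 7.2. Heteromer formation checked by 25 µM l-cis-diltiazem with 1 mM cGMP. diC8 phosphoinositides applied intracellularly in phosphatase-inhibitor cocktail. cGMP dose–response at +80 mV, leak-subtracted, Hill fit before/after for K1/2; mean ± SEM.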

[3] = target: wild-type CNGA2 with CNGB3 channels (UniProt Q00195+Q9NQW8); assay: Inside-out patch clamp, CNGA2 with CNGB3; type: biochemical, rat, human; settings: 1 µM PIP3
Chain of wild-type CNGA2 with CNGB3 channels (Q00195 whole entry, one chain of several): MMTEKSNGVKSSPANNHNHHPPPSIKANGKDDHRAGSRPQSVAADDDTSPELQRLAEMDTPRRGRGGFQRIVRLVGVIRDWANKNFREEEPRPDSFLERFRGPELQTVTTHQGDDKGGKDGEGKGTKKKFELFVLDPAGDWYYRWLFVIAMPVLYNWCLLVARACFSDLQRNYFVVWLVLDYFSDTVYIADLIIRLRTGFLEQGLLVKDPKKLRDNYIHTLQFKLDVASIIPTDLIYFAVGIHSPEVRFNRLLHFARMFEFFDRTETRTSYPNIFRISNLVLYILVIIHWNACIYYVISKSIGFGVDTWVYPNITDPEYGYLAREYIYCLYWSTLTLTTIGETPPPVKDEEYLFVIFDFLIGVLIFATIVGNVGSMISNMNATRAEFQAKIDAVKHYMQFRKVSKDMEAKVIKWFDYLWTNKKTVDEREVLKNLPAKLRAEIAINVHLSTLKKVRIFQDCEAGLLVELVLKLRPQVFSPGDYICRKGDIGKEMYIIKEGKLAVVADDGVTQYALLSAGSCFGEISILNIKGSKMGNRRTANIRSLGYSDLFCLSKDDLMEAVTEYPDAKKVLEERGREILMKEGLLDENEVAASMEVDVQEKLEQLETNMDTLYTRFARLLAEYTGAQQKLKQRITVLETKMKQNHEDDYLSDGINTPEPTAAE
Method in brief: as §1

Chain of CNGA3 N7R-A (R72A, R75A, R81A, R82A, R86A, R101A, R103A) channels (Q16281 whole entry R72A/R75A/R81A/R82A/R86A/R101A/R103A): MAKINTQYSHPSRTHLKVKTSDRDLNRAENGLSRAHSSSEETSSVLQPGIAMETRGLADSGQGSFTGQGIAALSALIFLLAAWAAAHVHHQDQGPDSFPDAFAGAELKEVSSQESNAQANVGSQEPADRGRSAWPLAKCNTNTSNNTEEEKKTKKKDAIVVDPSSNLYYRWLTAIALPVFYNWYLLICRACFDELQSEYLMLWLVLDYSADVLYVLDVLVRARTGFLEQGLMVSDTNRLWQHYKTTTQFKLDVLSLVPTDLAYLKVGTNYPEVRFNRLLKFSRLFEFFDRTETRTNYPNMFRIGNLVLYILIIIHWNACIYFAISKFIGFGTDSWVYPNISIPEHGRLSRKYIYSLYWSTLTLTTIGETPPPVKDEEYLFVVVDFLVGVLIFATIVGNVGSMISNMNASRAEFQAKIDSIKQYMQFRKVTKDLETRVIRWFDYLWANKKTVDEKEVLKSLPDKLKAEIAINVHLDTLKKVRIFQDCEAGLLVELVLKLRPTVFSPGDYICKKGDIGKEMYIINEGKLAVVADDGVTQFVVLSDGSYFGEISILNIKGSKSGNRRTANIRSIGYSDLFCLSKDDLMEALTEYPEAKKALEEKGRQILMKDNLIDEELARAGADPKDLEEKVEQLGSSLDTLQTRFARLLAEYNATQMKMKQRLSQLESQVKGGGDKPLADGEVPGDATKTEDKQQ

## Nc1nc2c(ncn2[C@@H]2O[C@@H]3COP(=O)(O)O[C@H]3[C@H]2O)c(=O)[nH]1 [cGMP, cyclic guanosine monophosphate]
[1]; cGMP activation
  Hill coefficient: 1.59 ± 0.18 (4)
[1]; read-out: K1/2 cGMP, +80 mV, no PIPn
  EC50: 8.89 ± 1.15 µM

## phosphatidylinositol (3,4,5)-trisphosphate [PIP3]
[2]; 10 µM PIP2 or 1 µM PIP3
  regulation of apparent cGMP affinity: insensitive to regulation
[2]; 10 µM PIP3
  percent change in K1/2 cGMP caused by PIP3: 2 ± 8%
[3]
  regulation of K1/2 cGMP by PIP3: PIP3-sensitive
